The results in this text go back to ChEMBL document CHEMBL3351863, “Optimization of 2-phenyl-pyrimidine-4-carboxamides towards potent, orally bioavailable and selective P2Y(12) antagonists for inhibition of platelet aggregation” (Bioorg Med Chem Lett, 2014).

pIC50: −log10 of the molar value.

Series [1] is described as follows: Solubility in neutral pH. The series is classed as physicochemical.
In series [2] the test system is Platelet. In words: Inhibition of ADP-induced platelet aggregation in human platelet rich plasma assessed as remaining activity at 1000 nM by in-vitro light transmission aggregometry assay. The series is classed as functional. The method, boiled down:
(§1)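 Light transmission aggregometry in human platelet-rich plasma; compound incubated, aggregation triggered with 3 µM ADP; remaining activity (RA) recorded at a single compound level (1000, 500 or 100 nM).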

Series [3] deals with Liver microsome. In words: Metabolic stability assay in rat liver microsomes assessed as parent drug disappearance at 1 uM after 20 mins by HPLC and mass spectrometry method. The series is classed as ADME.
A further series addresses P2Y purinoceptor 12 (Homo sapiens, UniProt Q9H244). The series can be described thus: Displacement of [3H]-2-methyl-thio-adenosine 5'-diphosphate from human recombinant P2Y12 expressed in CHO cell membranes by scintillation counting method. The method, boiled down: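 CHO cells expressing recombinant P2Y₁₂ receptors, incubated with tritium-labeled 2-methyl-thio-adenosine 5'-diphosphate plus test compound; IC₅₀ from displacement curves, each point in triplicate; reference compound run with every compound set, and set re-analyzed if its IC₅₀ fell outside pre-set 95% confidence interval.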

The target of series [4] is T1, Cytochrome P450 3A4 (Homo sapiens, UniProt P08684). In words: Inhibition of CYP3A4 in human liver microsomes assessed as reduction in testosterone 6beta-hydroxylation. The series is classed as ADME.
Series [5] has as its target T1, Cytochrome P450 3A4. The series can be described thus: Inhibition of CYP3A4 in human liver microsomes assessed as reduction in midazolam 1'-hydroxylation. The series is classed as ADME. On the technique in general: Liver microsomes are a subcellular fraction often used to study metabolism.
Another series deals with Cytochrome P450 2C9 (Homo sapiens, UniProt P11712). In words: Inhibition of CYP2C9 in human liver microsomes assessed as reduction in diclofenac 4'-hydroxylation. The series is classed as ADME.
The subject of series [6] is Platelet. In words: Inhibition of ADP-induced platelet aggregation in human platelet rich plasma assessed as remaining activity at 500 nM by in-vitro light transmission aggregometry assay. The series is classed as functional. The method, boiled down: as §1
The subject of series [7] is Liver microsome. The series can be described thus: Metabolic stability assay in human liver microsomes assessed as parent drug disappearance at 1 uM after 20 mins by HPLC and mass spectrometry method. The series is classed as ADME.
Series [8] can be described thus: Solubility in basic pH. The series is classed as physicochemical.
The target in another series is Cytochrome P450 2D6 (Homo sapiens, UniProt P10635). The series can be described thus: Inhibition of CYP2D6 in human liver microsomes assessed as reduction in dextromethorphan-O demethylation. The series is classed as ADME.
Series [9] addresses Voltage-gated inwardly rectifying potassium channel KCNH2 (Homo sapiens, UniProt Q12809). In words: Inhibition of human ERG expressed in HEK cells by patch-clamp assay. The series is classed as cell-based. Particulars: hek293; call rule not given here.
Series [10] is described as follows: Potency shift, ratio of IC50 for inhibition of ADP-induced platelet aggregation in human platelet rich plasma to IC50 for displacement of [3H]-2-methyl-thio-adenosine 5'-diphosphate from human recombinant P2Y12 expressed in CHO cell membranes. A general note: Displacement assays read how much labelled ligand stays bound in the presence of the test substance.

Series [11] has as its system Platelet. In words: Inhibition of ADP-induced platelet aggregation in human platelet rich plasma by in-vitro light transmission aggregometry assay. The series is classed as functional. The method, boiled down:
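Human platelet-rich plasma incubated with compound, aggregation induced by 3 µM ADP and read by light transmission aggregometry; IC₅₀ derived from concentration–response curve.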

Series [12] in a line: Protein binding in human plasma. The series is classed as ADME, cell-free. The following applies: read-out: PPB (converted).

Voltage-gated inwardly rectifying potassium channel KCNH2, sequence (Q12809 whole entry): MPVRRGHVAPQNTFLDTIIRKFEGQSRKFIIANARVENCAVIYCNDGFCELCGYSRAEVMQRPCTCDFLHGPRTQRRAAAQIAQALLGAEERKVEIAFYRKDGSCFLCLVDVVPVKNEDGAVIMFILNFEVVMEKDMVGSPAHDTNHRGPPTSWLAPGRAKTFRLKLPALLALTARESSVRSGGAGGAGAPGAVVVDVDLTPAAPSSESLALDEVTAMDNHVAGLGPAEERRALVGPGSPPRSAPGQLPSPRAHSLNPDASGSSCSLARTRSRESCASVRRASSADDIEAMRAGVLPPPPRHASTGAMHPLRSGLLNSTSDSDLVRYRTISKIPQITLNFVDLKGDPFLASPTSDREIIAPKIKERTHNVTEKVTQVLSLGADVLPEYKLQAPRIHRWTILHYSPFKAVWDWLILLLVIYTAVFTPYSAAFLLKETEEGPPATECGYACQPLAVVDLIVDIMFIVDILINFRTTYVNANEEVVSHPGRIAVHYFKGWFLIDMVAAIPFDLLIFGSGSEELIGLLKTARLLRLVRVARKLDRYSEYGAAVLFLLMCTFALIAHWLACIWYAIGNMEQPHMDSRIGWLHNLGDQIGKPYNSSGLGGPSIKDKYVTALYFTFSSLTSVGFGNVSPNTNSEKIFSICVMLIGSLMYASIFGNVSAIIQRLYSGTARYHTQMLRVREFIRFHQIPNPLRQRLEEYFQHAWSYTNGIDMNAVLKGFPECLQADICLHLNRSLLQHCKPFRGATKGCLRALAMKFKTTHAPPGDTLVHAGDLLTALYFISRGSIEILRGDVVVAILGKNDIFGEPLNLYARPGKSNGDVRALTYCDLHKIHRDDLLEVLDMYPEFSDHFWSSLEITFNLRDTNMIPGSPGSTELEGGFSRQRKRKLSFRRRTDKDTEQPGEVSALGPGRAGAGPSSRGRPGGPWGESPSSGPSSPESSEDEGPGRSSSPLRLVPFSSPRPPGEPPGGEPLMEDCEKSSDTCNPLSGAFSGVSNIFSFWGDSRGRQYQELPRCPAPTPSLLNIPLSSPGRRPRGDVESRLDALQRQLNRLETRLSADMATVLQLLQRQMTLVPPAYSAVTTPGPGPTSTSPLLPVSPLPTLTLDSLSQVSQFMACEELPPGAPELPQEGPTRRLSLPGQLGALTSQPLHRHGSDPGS
Cytochrome P450 2C9, sequence (P11712 whole entry): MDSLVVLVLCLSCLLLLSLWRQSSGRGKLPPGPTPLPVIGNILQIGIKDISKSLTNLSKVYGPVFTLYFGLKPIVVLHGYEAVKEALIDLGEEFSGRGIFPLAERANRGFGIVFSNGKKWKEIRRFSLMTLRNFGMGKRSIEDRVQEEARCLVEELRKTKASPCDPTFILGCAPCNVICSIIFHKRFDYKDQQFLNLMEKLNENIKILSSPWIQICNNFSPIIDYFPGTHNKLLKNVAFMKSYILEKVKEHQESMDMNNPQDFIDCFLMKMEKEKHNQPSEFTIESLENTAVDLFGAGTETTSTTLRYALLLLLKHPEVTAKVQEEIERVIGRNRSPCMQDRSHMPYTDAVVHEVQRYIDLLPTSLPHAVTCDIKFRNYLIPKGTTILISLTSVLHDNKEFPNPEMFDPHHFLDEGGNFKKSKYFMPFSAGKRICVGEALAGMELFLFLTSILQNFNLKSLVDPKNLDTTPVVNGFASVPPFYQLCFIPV
P2Y purinoceptor 12, sequence (Q9H244 whole entry): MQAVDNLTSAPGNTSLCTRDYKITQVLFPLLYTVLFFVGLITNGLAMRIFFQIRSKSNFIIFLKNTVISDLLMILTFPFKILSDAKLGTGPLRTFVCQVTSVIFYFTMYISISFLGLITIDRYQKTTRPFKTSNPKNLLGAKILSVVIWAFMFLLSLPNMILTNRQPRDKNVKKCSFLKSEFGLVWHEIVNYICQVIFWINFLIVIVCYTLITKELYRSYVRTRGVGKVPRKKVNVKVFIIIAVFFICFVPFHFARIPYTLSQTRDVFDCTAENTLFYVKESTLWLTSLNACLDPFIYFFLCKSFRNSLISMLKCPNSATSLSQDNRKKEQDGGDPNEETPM
T1 sequence (P08684 whole entry): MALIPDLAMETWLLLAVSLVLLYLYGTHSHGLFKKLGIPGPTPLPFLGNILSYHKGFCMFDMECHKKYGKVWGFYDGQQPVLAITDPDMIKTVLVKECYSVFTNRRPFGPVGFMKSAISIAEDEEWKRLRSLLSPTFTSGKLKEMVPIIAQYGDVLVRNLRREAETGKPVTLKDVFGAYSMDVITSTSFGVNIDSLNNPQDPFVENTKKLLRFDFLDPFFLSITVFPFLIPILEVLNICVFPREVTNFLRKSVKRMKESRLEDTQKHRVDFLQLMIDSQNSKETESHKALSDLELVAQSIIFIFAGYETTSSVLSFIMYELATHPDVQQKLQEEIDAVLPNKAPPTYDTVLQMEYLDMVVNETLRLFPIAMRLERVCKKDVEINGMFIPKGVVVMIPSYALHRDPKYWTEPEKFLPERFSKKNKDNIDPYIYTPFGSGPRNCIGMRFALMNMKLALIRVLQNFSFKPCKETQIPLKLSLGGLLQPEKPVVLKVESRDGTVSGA
Cytochrome P450 2D6, sequence (P10635 whole entry): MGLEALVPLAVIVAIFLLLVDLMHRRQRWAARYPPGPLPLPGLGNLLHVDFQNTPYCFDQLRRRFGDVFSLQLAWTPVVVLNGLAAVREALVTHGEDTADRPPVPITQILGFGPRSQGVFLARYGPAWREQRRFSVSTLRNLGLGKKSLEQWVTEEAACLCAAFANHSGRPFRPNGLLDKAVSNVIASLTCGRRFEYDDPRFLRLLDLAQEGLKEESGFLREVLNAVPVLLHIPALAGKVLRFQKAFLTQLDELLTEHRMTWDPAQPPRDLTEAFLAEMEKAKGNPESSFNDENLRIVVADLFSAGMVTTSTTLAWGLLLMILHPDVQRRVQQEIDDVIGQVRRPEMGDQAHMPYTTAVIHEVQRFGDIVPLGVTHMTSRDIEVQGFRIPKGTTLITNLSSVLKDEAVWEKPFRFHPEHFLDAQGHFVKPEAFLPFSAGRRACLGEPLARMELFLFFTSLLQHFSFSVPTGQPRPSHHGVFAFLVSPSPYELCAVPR

Consider `CCOC(=O)N1CCN(C(=O)[C@H](CCC(=O)O)NC(=O)c2cc(NC(=O)c3ccccc3)nc(-c3ccccc3)n2)CC1`, for which the solubility result in series [1] and in series [8] was “soluble” in each case. Further, the Activity in the series with Platelet [2] is given as over 30%; in the series with Platelet [6], over 60%. The Stability entry in the series on Liver microsome [3] and in the series on Liver microsome [7] was “Stable” in each case. The pIC50 on P2Y purinoceptor 12 is 6.75. For the same compound, the “inhibition (INH)” value (at Cytochrome P450 3A4 [4]; on Cytochrome P450 3A4 [5]; at Cytochrome P450 2C9; at Cytochrome P450 2D6; in series [9]) was “Not Active” in each case.

Consider `CCOC(=O)N1CCN(C(=O)[C@H](CCC(=O)O)NC(=O)c2cc(C3CC3)nc(-c3ccccc3)n2)CC1`, for which the solubility entry in [1] and in series [8] was “soluble” each time. For the same compound, the “Ratio IC50” value in series [10] was 54. Further, the Stability entry in the series on Liver microsome [3] and in the series on Liver microsome [7] was “Stable” throughout. Also, the pIC50 in the series on Platelet [11] (Homo sapiens, Platelet, Plasma) was 5.49; on P2Y purinoceptor 12, 7.23. Moreover, the fraction unbound in [12] is 0.003. For the same compound, the “inhibition (INH)” value (at Cytochrome P450 3A4 [4]; at Cytochrome P450 3A4 [5]; on Cytochrome P450 2C9; on Cytochrome P450 2D6; in series [9]) was “Not Active” throughout.

Consider `CCOC(=O)N1CCN(C(=O)[C@H](CCC(=O)O)NC(=O)c2cc(NS(=O)(=O)CC)nc(-c3ccccc3)n2)CC1`, for which the solubility entry in series [1] and in series [8] was “soluble” each time. Moreover, the Activity is recorded as over 30% in the series on Platelet [2] and over 60% in the series with Platelet [6]. For the same compound, the Stability entry with Liver microsome [3] and in the series on Liver microsome [7] was “Stable” each time. In addition, the pIC50 on P2Y purinoceptor 12 is 6.85. Moreover, the “inhibition (INH)” value (at Cytochrome P450 3A4 [4]; at Cytochrome P450 3A4 [5]; on Cytochrome P450 2C9; at Cytochrome P450 2D6; in series [9]) was “Not Active” in each case.

On to `CCOC(=O)N1CCN(C(=O)[C@H](CCC(=O)O)NC(=O)c2cc([C@H]3C[C@@H]3COC)nc(-c3ccccc3)n2)CC1`, for which, in [10], the “Ratio IC50” value stood at 5.8. Besides, the pIC50 was 7.06 in the series with Platelet [11] (platelet) and 7.82 at P2Y purinoceptor 12. Also, the fraction unbound in series [12] was 0.034.

Take `CCOC(=O)N1CCN(C(=O)[C@H](CCC(=O)O)NC(=O)c2cc(NCc3ccccc3)nc(-c3ccccc3)n2)CC1`: the solubility entry in [1] and in [8] was “soluble” in each case. Also, the Activity was over 30% with Platelet [2] and over 60% with Platelet [6]. In addition, the Stability result in the series with Liver microsome [3] and with Liver microsome [7] was “Stable” each time. At P2Y purinoceptor 12, the pIC50 is 6.91. The “inhibition (INH)” value (on Cytochrome P450 3A4 [4]; at Cytochrome P450 3A4 [5]; on Cytochrome P450 2C9; at Cytochrome P450 2D6; in series [9]) was “Not Active” throughout.

Take `CCOC(=O)N1CCN(C(=O)[C@H](CCC(=O)O)NC(=O)c2cc(C(C)C)nc(-c3ccccc3)n2)CC1`: the solubility entry in series [1] and in [8] was “soluble” in each case. Further, the “Ratio IC50” value in series [10] amounted to 22. In addition, the Activity in the series on Platelet [2] is over 30%; in the series on Platelet [6], over 60%. The Stability entry in the series with Liver microsome [3] and in the series with Liver microsome [7] was “Stable” each time. Besides, the pIC50 with Platelet [11] (Homo sapiens, Platelet, Plasma) is 5.94; at P2Y purinoceptor 12 it was 7.28. For the same compound, the “inhibition (INH)” value (at Cytochrome P450 3A4 [4]; on Cytochrome P450 3A4 [5]; at Cytochrome P450 2C9; at Cytochrome P450 2D6; in series [9]) was “Not Active” in each case.

Consider `CCOC(=O)N1CCN(C(=O)[C@H](CCC(=O)O)NC(=O)c2cc(NCCC(=O)O)nc(-c3ccccc3)n2)CC1`, for which the solubility entry in [1] and in series [8] was “soluble” in each case. The values for the Activity in the series with Platelet [2] and in the series on Platelet [6] were over 30% and over 60%, respectively. In addition, the Stability entry in the series with Liver microsome [3] and in the series with Liver microsome [7] was “Stable” throughout. In addition, the pIC50 on P2Y purinoceptor 12 was 6.70. Besides, the “inhibition (INH)” value (at Cytochrome P450 3A4 [4]; on Cytochrome P450 3A4 [5]; on Cytochrome P450 2C9; at Cytochrome P450 2D6; in series [9]) was “Not Active” in each case.

On to `CCOC(=O)N1CCN(C(=O)[C@H](CCC(=O)O)NC(=O)c2cc(-c3ccccc3)nc(-c3ccccc3)n2)CC1`, for which the solubility entry in [1] and in [8] was “soluble” throughout. Moreover, the Activity in the series on Platelet [2] is given as over 30%; with Platelet [6], over 60%. Also, the Stability entry in the series on Liver microsome [3] and in the series with Liver microsome [7] was “Stable” in each case. Further, the pIC50 on P2Y purinoceptor 12 was 7.19. Moreover, the “inhibition (INH)” value (at Cytochrome P450 3A4 [4]; on Cytochrome P450 3A4 [5]; on Cytochrome P450 2C9; on Cytochrome P450 2D6; in series [9]) was “Not Active” in each case.

On to `CCOC(=O)N1CCN(C(=O)[C@H](CCC(=O)O)NC(=O)c2cc(C(C)(C)C)nc(-c3ccccc3)n2)CC1`, for which the solubility entry in series [1] and in series [8] was “soluble” in each case. In addition, the “Ratio IC50” value in [10] turned out to be 57. The results for the Activity with Platelet [2] and in the series on Platelet [6] were over 30% and over 60%, respectively. In addition, the Stability result in the series on Liver microsome [3] and in the series on Liver microsome [7] was “Stable” each time. In addition, the pIC50 is 5.69 in the series with Platelet [11] (Homo sapiens, Platelet, Plasma) and 7.44 at P2Y purinoceptor 12. Besides, the “inhibition (INH)” value (on Cytochrome P450 3A4 [4]; at Cytochrome P450 3A4 [5]; on Cytochrome P450 2C9; on Cytochrome P450 2D6; in [9]) was “Not Active” throughout.

As to `CCOC(=O)N1CCN(C(=O)[C@H](CCC(=O)O)NC(=O)c2cc(Nc3ccccc3)nc(-c3ccccc3)n2)CC1`, the solubility result in [1] and in series [8] was “soluble” in each case. The Activity in the series on Platelet [2] was over 30%; with Platelet [6] it was over 60%. The Stability entry in the series with Liver microsome [3] and in the series with Liver microsome [7] was “Stable” each time. The pIC50 at P2Y purinoceptor 12 is 6.75. Besides, the “inhibition (INH)” value (on Cytochrome P450 3A4 [4]; at Cytochrome P450 3A4 [5]; at Cytochrome P450 2C9; on Cytochrome P450 2D6; in [9]) was “Not Active” in each case.

As to `CCOC(=O)N1CCN(C(=O)[C@H](CCC(=O)O)NC(=O)c2cc(-c3ccsc3)nc(-c3ccccc3)n2)CC1`, the solubility result in series [1] and in series [8] was “soluble” in each case. In addition, the Activity is listed as over 30% with Platelet [2] and over 60% in the series on Platelet [6]. Also, the Stability result in the series with Liver microsome [3] and in the series with Liver microsome [7] was “Stable” throughout. Besides, the pIC50 on P2Y purinoceptor 12 is 7.96. In addition, the “inhibition (INH)” value (at Cytochrome P450 3A4 [4]; on Cytochrome P450 3A4 [5]; at Cytochrome P450 2C9; at Cytochrome P450 2D6; in series [9]) was “Not Active” each time.

A word on the pIC50: it is −log10 of the IC50, conventionally taken in molar units.
